Experimental data published in ChEMBL document CHEMBL1149788, “Synthesis and biochemical evaluation of guanidino-alkyl-ribitol derivatives as nucleoside hydrolase inhibitors” (Eur J Med Chem, 2008).

Experiments:
IAG-nucleoside hydrolase = molecular target: T1, IAG-nucleoside hydrolase (Trypanosoma vivax, UniProt Q9GPQ4); experiment: Inhibition of Trypanosoma vivax IAG-nucleoside hydrolase expressed in Escherichia coli WK6
T1 sequence (Q9GPQ4 whole entry): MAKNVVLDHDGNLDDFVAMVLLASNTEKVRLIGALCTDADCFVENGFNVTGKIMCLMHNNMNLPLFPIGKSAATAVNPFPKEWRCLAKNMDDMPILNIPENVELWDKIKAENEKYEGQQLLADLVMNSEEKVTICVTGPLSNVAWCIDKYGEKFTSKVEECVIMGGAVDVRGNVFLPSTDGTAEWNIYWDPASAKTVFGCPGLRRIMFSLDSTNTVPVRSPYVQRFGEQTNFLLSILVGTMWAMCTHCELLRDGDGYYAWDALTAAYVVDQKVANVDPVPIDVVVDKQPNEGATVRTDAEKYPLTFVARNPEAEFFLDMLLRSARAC
How it was run: (§1)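 His6-tagged enzyme purified by Ni-NTA then Superdex-200 gel filtration; concentration per monomer from ε280 47752 M⁻¹ cm⁻¹. Initial rates of hydrolysis of fixed p-nitrophenyl-β-D-ribofuranoside at ≥5 inhibitor concentrations, 50 mM phosphate pH 7.0, 35 °C. p-Nitrophenolate release read at 400 nm (ε 12 mM⁻¹ cm⁻¹). Ki from competitive-inhibition fit via Dixon plot (1/vi vs I).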

[1] = molecular target: T2, IAG-nucleoside hydrolase (Trypanosoma vivax) (UniProt Q9GPQ4); experiment: Binding affinity to Trypanosoma vivax IAG-nucleoside hydrolase; how it was run: as §1
T2 sequence (whole entry): T1 sequence (Q9GPQ4 whole entry)

Structure (SMILES)	Ki (IAG-nucleoside hydrolase)	Activity [1]
N=C(N)c1ccc(CN2C[C@H](O)[C@H](O)[C@H]2CO)cc1	6.7 µM	–
CC(C[C@@H]1O[C@H](CO)[C@@H](O)[C@H]1O)N=C(N)N (some centres undefined)	685 µM	–
NC(N)=NC[C@@H]1O[C@H](CO)[C@@H](O)[C@H]1O	545 µM	–
OCC1[C@@H](O)[C@@H](O)CN1Cc1ccccc1 (single isomer, unassigned)	59 µM	–
N=C(N)Nc1ccc(CN2C[C@H](O)[C@H](O)[C@H]2CO)cc1	7 µM	–
NC(N)=NCCN1C[C@H](O)[C@H](O)[C@H]1CO	286 µM	–
OC[C@H]1NC[C@H](O)[C@@H]1O [IMINORIBITOL]	6.1 µM	–
O[C@@H]1[C@H](O)[C@H](O)CO[C@H]1O	–	148 mM
C[N+](C)(C)C[C@@H]1O[C@H](CO)[C@@H](O)[C@H]1O	1280 µM	–

Now from value to molecule:

Ki (IAG-nucleoside hydrolase)	Activity [1]	Structure (SMILES)
677 µM	–	NC(N)=NCCC[C@@H]1O[C@H](CO)[C@@H](O)[C@H]1O
309 µM	–	NC(N)=NCC[C@@H]1O[C@H](CO)[C@@H](O)[C@H]1O
18 µM	–	N=C(N)NCC[C@@H]1N[C@H](CO)[C@@H](O)[C@H]1O
40 µM	–	N=C(N)NCCCN1C[C@H](O)[C@H](O)[C@H]1CO
4500 µM	–	NC(=O)[C@@H]1O[C@H](CO)[C@H](O)[C@@H]1O
